Measurements taken from ChEMBL document CHEMBL1154102, “Nucleoside-amino acid conjugates: An alternative route to the design of ribonuclease A inhibitors” (Bioorg Med Chem, 2009).
Active and inactive are the calls of the source. The calls are words filed in the database; no cut-off is given here.

What was measured:
[1] = target: T1, Ribonuclease pancreatic (Bos taurus) (UniProt P61823); assay: Inhibition of bovine pancreatic RNase A assessed as change in pKa of His-119 by NMR spectroscopy
T1 sequence (whole entry): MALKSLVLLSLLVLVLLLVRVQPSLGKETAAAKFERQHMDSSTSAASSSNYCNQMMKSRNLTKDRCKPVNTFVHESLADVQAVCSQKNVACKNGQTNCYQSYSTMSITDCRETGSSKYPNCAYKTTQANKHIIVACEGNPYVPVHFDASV
Procedure, shortened: (§1)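 RNase A H/D exchanged in D2O (50 °C, 20 min, lyophilized, three cycles), redissolved in D2O with 0.17 M NaCl and 0.5 mM DSS; ligand:enzyme molar ratio 5:1; pH* 3–8 set with DCl/NaOD, uncorrected. 1H NMR at 400 MHz, 22.5 °C, 100 scans, 2 s acquisition; His C-2 shifts vs DSS fitted to titration equations for pKa; pK2 used.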

[2] = target: T1, Ribonuclease pancreatic (Bos taurus); assay: Inhibition of bovine pancreatic RNase A assessed as change in pKa of His-12 by NMR spectroscopy; procedure, shortened: as §1
[3] = target: T1, Ribonuclease pancreatic (Bos taurus); assay: Inhibition of bovine pancreatic RNase A assessed as change in pKa of His-105 by NMR spectroscopy; procedure, shortened: as §1
[4] = target: T1, Ribonuclease pancreatic (Bos taurus); assay: Inhibition of bovine pancreatic RNase A at 5 uM by fluorescence assay
Procedure, shortened: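 Fluorimetric titration, 1 cm cuvette, excitation 295 nm: 5 µM ligand in 20 mM phosphate pH 7.0 with 50 mM NaCl, RNase A added stepwise to a final 17.5 µM; change in emission intensity followed.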

[5] = target: T1, Ribonuclease pancreatic (Bos taurus); assay: Inhibition of bovine pancreatic RNase A assessed as tRNA degradation at 0.50 mM after 2 hrs by precipitation assay
Procedure, shortened: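 Bond precipitation method. RNase A with conjugate (1 mM stock) preincubated 2 h at 37 °C; aliquot added to tRNA (5 mg/ml) in Tris-HCl pH 7.5 with 5 mM EDTA and 0.5 mg/ml HSA, 30 min at 25 °C. Quenched with ice-cold 1.14 N perchloric acid/6 mM uranyl acetate, 30 min on ice, centrifuged; supernatant diluted, A260 compared to control.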

[6] = target: T1, Ribonuclease pancreatic (Bos taurus); assay: Inhibition of bovine pancreatic RNase A assessed as tRNA degradation at 0.92 mM after 6 hrs using ethidium bromide staining by agarose gel-based assay
Procedure, shortened: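 RNase A (0.66 µM stock) preincubated with varying volumes of compound (0.92 mM stock) 6 h at 37 °C. Aliquots mixed with tRNA (5.0 mg/ml) and glycerol/bromophenol blue sample buffer, 30 min further incubation, then run on 1.1% agarose in TAE pH 8.0. Undegraded tRNA seen by ethidium bromide staining under UV.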

Ribonuclease pancreatic = target: T2, Ribonuclease pancreatic (Bos taurus, UniProt P61823); assay: Inhibition of bovine pancreatic RNase A by spectrophotometric assay
T2 sequence (P61823 whole entry): T1 sequence (whole entry)

| Activity [1] | Activity [2] | Activity [3] | Activity [4] | Activity [5] | Activity [6] | Ki (Ribonuclease pancreatic) | Structure (SMILES) |
| --- | --- | --- | --- | --- | --- | --- | --- |
| inactive | inactive | inactive | – | – | – | – | Cc1cn([C@H]2C[C@H](NC(=O)C(N)CC(C)C)[C@@H](CO)O2)c(=O)[nH]c1=O (stereo not given in full) |
| – | – | – | Active | Active | Active | – | Cc1cn([C@H]2C[C@H](NC(=O)C(N)Cc3c[nH]c4ccccc34)[C@@H](CO)O2)c(=O)[nH]c1=O (stereo not given in full) |
| – | – | – | – | – | – | 7 µM | Nc1ccn([C@@H]2O[C@H](CO)[C@@H](O)[C@H]2OP(=O)(O)O)c(=O)n1 |
| – | – | – | – | Active | Active | 451 µM | Cc1cn([C@H]2C[C@H](NC(=O)C(N)Cc3ccc(O)cc3)[C@@H](CO)O2)c(=O)[nH]c1=O (stereo not given in full) |
